Structures are written as SMILES.

The nature of this data set: Toxicity liver stage against HepG2, at 10uM. In kind it is cell-based. More on the design: test concentration 10 uM, cell line HepG2-A16-CD81EGFP. To be noted: human, HepG2-A16-CD81EGFP cells; read-out: INHIBITION
The method, boiled down:
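Uninfected HepG2-A16-CD81EGFP cells, 3 × 10^3 per well, 1536-well, plated on prespotted compound at 10 μM final, parasite-free screening media added to match infected plates; puromycin 10 μM positive, DMSO 0.5% negative; run in parallel with 48 h PbLuc assay at 37 °C, 5% CO2; viability by CellTiter-Glo luminescence, normalized to controls.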
Take `CCC1c2ccsc2CCN1Cc1cc2c(cc1OC)OCCO2` (stereo unspecified): the cytotoxicity at 10 µM stood at 29.4%.
`Cc1nc(C)c(C(=O)OCCNc2ncccc2C#N)s1`: the cytotoxicity at 10 µM is -7.32%.
Turning to `Cc1cccc(CN2C(=O)OCC2CO)c1F` (stereo unspecified), the cytotoxicity at 10 µM was -2.13%.
The value for `O=S(=O)(c1ccc(Cl)s1)N1CCN(Cc2nc(-c3ccco3)cs2)CC1` was 47.6%; that for `CS(=O)(=O)Cc1ccc(CNc2ncc(C#N)cc2Cl)cc1` was 3.47%; that for `Cc1cnn(C2CN(Cc3nc(C(C)(C)C)no3)C2)c1` was -7.28%.
Under `CCCc1noc(C2CC(=O)N(C(C)(C)C)C2)n1` (stereo unspecified) stands 0.0198%; under `CC(C)CNC(=O)c1cccc(CN2CCc3c(ncn3C)C2)c1`, -6.98%; under `CCc1cc(N2CCC(n3cc(C(=O)NCC(C)C)nn3)CC2)ncn1`, 41.4%.
Under `CCc1nc2c(N3CCC4(CC3)CNC(=O)C4)ncnc2o1` stands -2%.
Turning to `O=C(Cc1cccnc1)N1CCC2(CCN(CC3CCCCC3)C2)CC1`, the cytotoxicity at 10 µM is -1.28%.
The value for `CCOc1ccc(C(=O)N2CCCC2c2cnn(C)c2)cn1` (stereo unspecified) was -3.71%.
The value for `COc1c(C2CCCN2CC(=O)Nc2cc(C)on2)c(C)nn1C` (stereo unspecified) was -1.19%; that for `Cc1nc(CN(C)C(=O)C2CC(=O)N(c3cccc(O)c3)C2)cs1` (stereo unspecified) was -0.968%.
Under `COc1cccc(CN(C)C(=O)CN2CC(n3nc(C)cc3C)C2)c1` stands -1.38%; under `Cn1cnc2c1CCN(Cc1csc(-c3ccccc3)n1)C2`, -1.04%.
`CC(=O)N1CCC(c2nnc3ccc(C(=O)NCCN(C)C)cn23)C1` (stereo unspecified): the cytotoxicity at 10 µM was -104%.
The value for `CCN1CCN(C2CCN(Cc3nc(C)c(C)o3)CC2)C1=O` was -9.92%; that for `COc1cc(-c2cnnc(NCCCOC(C)C)n2)cc(OC)c1OC` was 3.51%; that for `Cc1ccc(NC(=O)c2ccc(CC3CC(=O)NC3=O)cc2)cc1O` (stereo unspecified) was 4.99%.
The value for `c1cncc(OC[C@]23COC[C@H]2CN(C2CCOCC2)C3)c1` was 8.61%.
Consider `O=C(NCCn1ccc(-c2ccncc2)n1)C1CC1`, for which the cytotoxicity at 10 µM was -2.08%.
The value for `OC1(Cn2ccnc2)CCN(C[C@]2(O)CCCN3CCCC[C@@H]32)CC1` was 0.805%.
The value for `CC(C)c1nc(C(=O)NCCn2ccnc2)nn1-c1cccc(F)c1` was -7.64%; that for `CC(=O)NCCC(=O)NCCCOc1c(C)cccc1C` was -4.81%.
Take `CN(CCc1ccccc1)Cc1cc(C(=O)N2CCCC2(C)C)no1`: the cytotoxicity at 10 µM was -9.18%.
For `O=C(CCC1CCCN(S(=O)(=O)C2CC2)C1)Nc1ccc(Cl)cc1` (stereo unspecified), the cytotoxicity at 10 µM was 3.69%.
Under `CCNc1ccnc(NCc2cn3nc(C)sc3n2)n1` stands -3.41%.
For the compound `Cc1ccc(C(=O)NC2CCOc3ccccc32)cc1S(C)(=O)=O` (stereo unspecified), the cytotoxicity at 10 µM is -3.83%.
The value for `COc1ccc2c(c1)C(C(=O)NCCN1CCNC1=O)CC(=O)N2` (stereo unspecified) was -1.13%.
The value for `Cc1csc([C@H]2C[C@@H]3CCN(Cc4cnn(C)c4)C[C@H]3O2)n1` was -3.9%.
Under `CCOCC(=O)N1CCC2(CC1)COC(COCc1ccccn1)C2` (stereo unspecified) stands -127%; under `O=C(c1cnccn1)N1CC[C@H]2C[C@@H](c3ccncn3)O[C@@H]2C1`, -78.5%.
With `CCCn1ncnc1C(C)NC(=O)C1CCN(C(=O)C2CC2)CC1` (stereo unspecified), the cytotoxicity at 10 µM is -147%.
`NCc1n[nH]c(=O)n1-c1ccccc1Oc1ccccc1`: the cytotoxicity at 10 µM is -5.04%.
As to `CCCc1nn(C2CCN(C(C)C)C2=O)c(=O)o1` (stereo unspecified), the cytotoxicity at 10 µM is -3.59%.
The value for `CS(=O)(=O)NCC1CCCN(C(=O)COCC(F)(F)F)C1` (stereo unspecified) was -3.12%; that for `Cc1nn(C)c2nc(N(C)CCN(C)C)sc12` was 9.38%.
Under `O=C(c1cn(-c2ccccc2Cl)nn1)N1CCSCC1` stands 8.24%; under `CSCC(=O)N(C)Cc1noc(-c2ccccc2)n1`, -4.34%.
Under `CCc1nnc2n1CCN(C(=O)C(C)COCc1ccccc1)C2` (stereo unspecified) stands -9.46%.
For the compound `COc1cc(-n2cc(CCO)cn2)ccc1NC(C)=O`, the cytotoxicity at 10 µM turned out to be 9.81%.
`CCC(CC)C(=O)NS(=O)(=O)c1ccc(C#N)cc1C(F)(F)F`: the cytotoxicity at 10 µM is -15.9%.
Take `CN(CCN1CCOC1=O)CC(=O)Nc1cc(F)cc(F)c1`: the cytotoxicity at 10 µM is -49.5%.
As for `CNC(=O)CCc1cc(C2CCCN2S(C)(=O)=O)nc(C)n1` (stereo unspecified), the cytotoxicity at 10 µM was -0.0612%.
Under `Cc1ccccc1CN1CCN(C(=O)CCn2ccccc2=O)CC1` stands 3.57%; under `Cc1ncoc1C(=O)N1C[C@@H]2CN(CC3CC3)CCO[C@@H]2C1`, 9.23%; under `CCOc1cc(C(=O)N2CCCC(c3cc(C(N)=O)[nH]n3)C2)ccn1` (stereo unspecified), -7.37%.
The value for `CN1CC(Oc2ccc(Cl)cc2)=NC(SCC(=O)Nc2ccccc2)=N1` was -0.943%; that for `COc1ccc(CCC2CCCCN2)cc1OC` (stereo unspecified) was 12.1%.
Under `O=C(NCCCn1nc2ccccn2c1=O)NCc1ccccc1` stands -16.1%; under `COc1cc(CNCc2c(C(C)C)nn(C)c2N(C)C)ccn1`, 0.504%; under `Cn1c(NCCN2CCCCCC2)c(C#N)c(=O)n(C)c1=O`, 0.0687%.
On to `CC(CCc1ccccc1)N1CCC(C(=O)NCc2ccccc2)CC1` (stereo unspecified), for which the cytotoxicity at 10 µM came out at 11%.
Consider `Cc1nc(-c2ccco2)ccc1C(=O)NCCC(=O)N1CCCCC1`, for which the cytotoxicity at 10 µM was -1.33%.
The value for `CCN1C[C@H]2[C@@H](C1)N(S(=O)(=O)c1ccccc1F)CC[C@H]2OC` was -74.1%.
As to `Cc1noc([C@@]23CCO[C@@H]2CCN(CC2CCOCC2)C3)n1`, the cytotoxicity at 10 µM is -2.1%.
The value for `Cc1noc(O)c1Cc1ccc2ccccc2c1` was -8.94%; that for `CCC1c2ccsc2CCN1C(=O)NCc1cccnc1OC` (stereo unspecified) was -2.28%.
The value for `CCn1cc(-c2n[nH]c(=O)n2-c2ccc3c(c2)OCO3)c(C)n1` was 2.25%; that for `NC(=O)NCC(=O)N1C[C@@H]2CC[C@H]1CN(C1Cc3ccccc3C1)C2` was 15.3%; that for `O=C(CCN1CCCC(CO)(CC2CC2)C1)NCc1cccc(Cl)c1` (stereo unspecified) was -1.07%.
Under `CS(=O)(=O)NCc1cnc2n1CCN(Cc1ccco1)CC2` stands -4.31%.
Turning to `Cc1ncc(CNC(=O)CCOc2ccccc2)c(C2CCCN2C)n1` (stereo unspecified), the cytotoxicity at 10 µM is -1.03%.
For `Cc1c[nH]nc1C1CN(Cc2cnn(-c3ccccc3C(=O)O)c2)C1`, the cytotoxicity at 10 µM was 3.32%.
`c1ccc(CN2CCc3ncnc(-c4cncnc4)c3CC2)nc1`: the cytotoxicity at 10 µM was -68.3%.
The value for `CN1CCCC2(CCN(C(=O)c3ccncc3)C2)C1` (stereo unspecified) was -68.3%; that for `O=C(NCCCN1CCc2ccccc2C1)c1ccccc1Cl` was -13%.
The value for `CCCNC(=O)N1CCc2ccc(S(=O)(=O)N3CCCC3)cc2C1` was -12.3%; that for `O=C(CN1CC(c2nc(C3CC3)no2)C1)NCc1ccc(F)cc1` was 0.291%; that for `COc1ccc(CNC(=O)c2nn(C)c3c2CS(=O)(=O)CC3)cc1OC` was 8.09%.
